Apaf-1 inh – human Apaf-1 inhibition | hit rate 0.71% among 330,000 | inhibition, % at 20 µM | reconstituted apoptosome caspase-3 activity, DEVD-Rh110 fluorescence; active = inhibition of at least 40% at 20 µM;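 note: plate controls were DMSO wells for no effect and DEVD-CHO caspase inhibitor wells for full effect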
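System: Apoptosome proteins | Medium: Hepes pH 7.5 with detergent and BSA | Also added: Cytochrome c trigger plus (Z-DEVD)2-Rh110 caspase-3 substrate | Incubation: 30 min compound preincubation, 50 min activation, room temperature | Detection: Rhodamine 110 fluorescence at Ex 480/Em 540 nm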
Exocytosis inh – lytic granule exocytosis inhibition; TALL-104 LAMP-1 surface exposure, flow cytometry; cells stimulated with thapsigargin and PMA; inhibition, % at 10 µM; hit rate 0.66% among 360,000; AID 651702;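 active = inhibition above about 55%, limit read from the data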
beta cell repl – inducers of beta-cell replication in MIN6 cells | MIN6 cells proliferation, ATPlite luminescence, 48 h; cells starved in 0.2% serum; 100% = growth in 10% serum | proliferation, % at 10 µM | hit rate 0.29% among 330,000;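 active = compounds whose signal lies at least 3.5 SD above the mean of all wells on their plate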;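 note: 0% = DMSO-treated cells in low-serum medium and 100% = 10% serum control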
UBC13 inh – inhibitors of human UBC13 polyubiquitin chain formation; hit rate 0.47% among 330,000; P61088; inhibition, % at 20 µM; TR-FRET; in the data active = inhibition above about 45%, passing the limit was not always enough
Target sequence (P61088 whole entry, looked up): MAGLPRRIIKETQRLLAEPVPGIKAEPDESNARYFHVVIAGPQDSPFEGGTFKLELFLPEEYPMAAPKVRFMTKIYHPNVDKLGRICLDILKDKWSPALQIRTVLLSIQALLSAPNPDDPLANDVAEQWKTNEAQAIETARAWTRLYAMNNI
hiPSC survival – enhancers of human iPSC single-cell survival; hiPSC single-cell survival, ATPlite luminescence; 100% = ROCK inhibitor wells, 0% = DMSO; survival enhancement, % at 20 µM; hit rate 0.044% among 360,000; AID 602274; in the data active = survival enhancement above about 18%;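 note: cells exposed to compounds for 16 hours before the ATP read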
MPTP inh – permeability transition pore inhibition. isolated mouse mitochondria, Ca2+ swelling absorbance, 30 min. inhibition, % at 10 µM. hit rate 1.4% among 360,000;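 active = inhibition of 50% or more, scaled per plate between neutral and stimulator controls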;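 note: 0% = DMSO wells given calcium and 100% = 1 mM EGTA wells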
MPTP counter – membrane potential counter-screen of mitochondrial pore inhibitors; inhibition, % at 10 µM; isolated mitochondria, Rhodamine 123 fluorescence; shares compounds with MPTP inh; hit rate 78% among 5,000; in the data active = inhibition above about 22%;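 note: 0% = DMSO vehicle and 100% = positive control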
MPTP abs DR – MPTP inhibition, dose response swelling confirmation. shares compounds with MPTP inh. isolated mitochondria swelling, absorbance. IC50, µM. hit rate 58% among 780. AID 651561; in the data active = IC50 below about 20 µM
MPTP counter DR – active in counter-screen for permeability transition pore inhibitors; shares compounds with MPTP inh; isolated mitochondria counterscreen, fluorescence read-out; IC50, µM; hit rate 49% among 780; AID 651564; in the data active = IC50 below about 80 µM
* = called active by the depositor; / = no result given. Shown are actives, neighbours in structure and some others; about 3% of the full set was active somewhere.

SMILES	Apaf-1 inh	Exocytosis inh	beta cell repl	UBC13 inh	hiPSC survival	MPTP inh	MPTP counter	others
Nc1cc(=O)[nH]c(SCc2cccc3ccccc23)n1	8	-19	-3	8	1	-1	/
Fc1cc(Br)ccc1NC(=S)NCCc1ccccc1	-4	3	-3	0	-4	79*	83*
Cc1ccc(CNC(=S)Nc2ccc(OC(F)F)cc2C)cc1	4	2	-6	8	-2	9	/
CCCCc1c(-c2ccccc2)ncn1CCc1ccccc1OC	/	17	/	/	0	4	/
CN1CCN(CCOC2Cc3ccccc3Sc3ccc(Cl)cc32)CC1 (stereo not drawn)	10	8	-5	17	-1	90*	-11	MPTP abs DR=6.5*;MPTP counter DR=>80
O=[N+]([O-])c1ccc(O)c(/C=N/Nc2ccccc2Cl)c1	10	-2	-5	-16	0	94*	91*
COC(=O)c1cc(NC(=O)Nc2ccccc2)ccc1Cl	-11	-2	-2	6	1	76*	83*
O=[N+]([O-])c1ccc(O)c(CSc2nnnn2-c2ccccc2)c1	4	1	-1	-1	0	78*	93*
O=C(NCCN1C(=O)S/C(=C\c2ccc(Cl)c(Cl)c2)C1=O)c1ccc2c(c1)C(=O)N(Cc1ccncc1)C2=O	10	-1	0	-23	3	56*	20*
COc1cc(/C=C/CNC[C@H]2O[C@@H](n3cnc4c(=O)[nH]c(N)nc43)[C@H](O)[C@@H]2O)ccc1O	/	1	/	/	-1	1	/
Oc1cccc(C(O)CNCc2ccc(OCc3ccc(Cl)cc3Cl)cc2)c1 (stereo not drawn)	19	0	-5	33	-1	83*	-12	MPTP abs DR=6.7*;MPTP counter DR=43*
COc1ccc(-c2cc(=Nc3ccc(C)cc3)c3ccccc3o2)cc1	23	34	-6	-13	2	63*	12	MPTP abs DR=>100;MPTP counter DR=14*
N/C(=N\OC(=O)CCCc1ccccc1)c1ccccc1Cl	9	0	-4	7	0	2	/
Cc1ccc(S(=O)(=O)N2CCN(c3ncnc4sccc34)CC2)cc1	6	2	-7	3	0	82*	85*
O=C(NC1CCCC1)C(c1ccco1)N1CCN(c2c(Cl)cncc2Cl)CC1 (stereo not drawn)	/	-8	/	/	/	1	/
CC1CCC(NC(=O)COc2ccc(C(=O)c3ccccc3)cc2)CC1 (stereo not drawn)	-2	6	0	13	0	70*	65*
O=C(CCN1C(=O)/C(=C\c2cccc(Br)c2)SC1=S)NCCCN1CCOCC1	10	75*	-3	-9	0	65*	18	MPTP abs DR=17*;MPTP counter DR=17*
O=C(Nc1ccc(N2CCCC2)c(Cl)c1)c1ccc([N+](=O)[O-])cc1	5	4	-3	-13	0	76*	76*
COc1ccc(NC(=O)c2ccc3nc[nH]c3c2)cc1	7	-4	-3	7	0	0	/
CN(C)CCCNS(=O)(=O)c1ccc(NC2CCCCCC2)c([N+](=O)[O-])c1	7	60*	-4	-5	0	85*	81*
CCc1ccc2c(c1)cc(CN(C(=S)Nc1ccc(Cl)cc1)C1CC1)c1nnnn12	-3	-1	-4	-25	1	146*	10	MPTP abs DR=>100;MPTP counter DR=>80
Cc1ccc(N/N=C(\C#N)C(N)=S)c(C)c1	/	-8	/	/	-1	90*	83*
Cc1onc(-c2ccccc2)c1C(=O)NCc1ccc2c(c1)OCO2	1	1	0	3	-2	0	/
O=C(CSc1nc2ccccc2c(=O)n1CC1CCCO1)NCC1CCCO1 (stereo not drawn)	-5	2	3	0	-4	1	/
CCNC(=O)C1(C)CCN(C(=O)c2ccc(OC)c(OC)c2)C1 (stereo not drawn)	/	17	/	/	2	1	/
COc1ccc(Cl)cc1S(=O)(=O)N1CCN(C(=O)c2n[nH]c(=O)c3ccccc23)CC1	2	4	2	-3	1	0	/
Oc1ccc(C[C@H]2CNC(=S)N2C[C@H]2CCCN2C[C@H](Cc2ccccc2)N2C[C@H](Cc3ccccc3)N(CC3CCCCC3)C2=S)cc1	/	7	/	/	-1	0	/
COc1ccc(CCNc2ncnc3sc(C)cc23)cc1OC	-3	-4	-4	-4	0	101*	96*

Screening results from PubChem.
